Test results as given in ChEMBL document CHEMBL3421537, “Synthesis and biological evaluation of nitrated 7-, 8-, 9-, and 10-hydroxyindenoisoquinolines as potential dual topoisomerase I (Top1)-tyrosyl-DNA phosphodiesterase I (TDP1) inhibitors” (J Med Chem, 2015).
The source made the active and inactive calls.

Experiments:
[1] = tested on: SN12C; experiment: Cytotoxicity against human SN12C cells; type: functional
Summary of the method: (§1)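 NCI-60 screen (NCI-DTP): one-dose prescreen at 10 μM, then five concentrations from 100 μM to 10 nM for compounds passing the cutoff. GI50 (50% growth inhibition) interpolated from the five-dose data. Single determination.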

[2] = Cytotoxicity against human UACC62 cells; type: functional; conditions: UACC-62; summary of the method: as §1
[3] = Cytotoxicity against human OVCAR3 cells; type: functional; conditions: OVCAR-3; summary of the method: as §1
[4] = tested on: MCF7; experiment: Cytotoxicity against human MCF7 cells; type: functional; summary of the method: as §1
[5] = tested on: SF-539; experiment: Cytotoxicity against human SF539 cells; type: functional; summary of the method: as §1
[6] = Cytotoxicity against human HCT116 cells; type: functional; conditions: HCT-116; summary of the method: as §1
[7] = tested on: DU-145; experiment: Cytotoxicity against human DU145 cells; type: functional; summary of the method: as §1
[8] = biological target: T1, DNA topoisomerase 1 (Homo sapiens) (UniProt P11387); experiment: Inhibition of human recombinant Top1 expressed in baculovirus-infected insect Sf9 cells using 3'-[32P]-end-labeled 117 bp DNA as substrate assessed as inhibition of DNA cleavage after 20 mins by PAGE analysis relative to 1 uM camptothecin
T1 sequence (whole entry): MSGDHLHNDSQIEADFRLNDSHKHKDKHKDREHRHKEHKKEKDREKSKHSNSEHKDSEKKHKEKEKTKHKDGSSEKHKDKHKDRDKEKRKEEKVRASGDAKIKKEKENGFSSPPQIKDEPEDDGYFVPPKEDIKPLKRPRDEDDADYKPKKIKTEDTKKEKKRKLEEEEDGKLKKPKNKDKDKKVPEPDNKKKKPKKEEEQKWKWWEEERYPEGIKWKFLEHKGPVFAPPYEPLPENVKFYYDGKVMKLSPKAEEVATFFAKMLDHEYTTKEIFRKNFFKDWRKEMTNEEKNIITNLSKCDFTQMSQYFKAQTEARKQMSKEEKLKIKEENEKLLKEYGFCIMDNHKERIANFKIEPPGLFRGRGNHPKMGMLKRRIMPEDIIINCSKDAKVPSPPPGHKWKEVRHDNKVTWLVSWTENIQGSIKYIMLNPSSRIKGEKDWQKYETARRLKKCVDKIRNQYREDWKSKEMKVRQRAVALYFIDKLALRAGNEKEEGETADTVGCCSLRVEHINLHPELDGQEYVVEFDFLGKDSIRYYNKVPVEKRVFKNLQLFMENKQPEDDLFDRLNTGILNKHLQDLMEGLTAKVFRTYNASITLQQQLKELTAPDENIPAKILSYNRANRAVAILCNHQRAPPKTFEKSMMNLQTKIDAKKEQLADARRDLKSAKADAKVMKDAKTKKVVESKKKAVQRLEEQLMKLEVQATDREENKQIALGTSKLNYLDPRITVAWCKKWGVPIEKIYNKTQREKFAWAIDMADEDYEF
Summary of the method: (§2)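 About 2 nM 3′-[32P]-end-labeled 117-bp DNA (Klenow fill-in with [α32P]dGTP) incubated with recombinant Top1 and compound for 20 min at room temperature. Stopped with 0.5% SDS, run on 20% denaturing PAGE, read by phosphorimager. Cleavage bands scored visually against 1 μM camptothecin on a 0 to +++++ scale.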

[9] = biological target: Tyrosyl-DNA phosphodiesterase 1 (Homo sapiens, UniProt Q9NUW8); experiment: Inhibition of human recombinant TDP1 assessed as hydrolysis of N14Y to N14P after 15 mins by PAGE analysis
Tyrosyl-DNA phosphodiesterase 1, sequence (Q9NUW8 whole entry): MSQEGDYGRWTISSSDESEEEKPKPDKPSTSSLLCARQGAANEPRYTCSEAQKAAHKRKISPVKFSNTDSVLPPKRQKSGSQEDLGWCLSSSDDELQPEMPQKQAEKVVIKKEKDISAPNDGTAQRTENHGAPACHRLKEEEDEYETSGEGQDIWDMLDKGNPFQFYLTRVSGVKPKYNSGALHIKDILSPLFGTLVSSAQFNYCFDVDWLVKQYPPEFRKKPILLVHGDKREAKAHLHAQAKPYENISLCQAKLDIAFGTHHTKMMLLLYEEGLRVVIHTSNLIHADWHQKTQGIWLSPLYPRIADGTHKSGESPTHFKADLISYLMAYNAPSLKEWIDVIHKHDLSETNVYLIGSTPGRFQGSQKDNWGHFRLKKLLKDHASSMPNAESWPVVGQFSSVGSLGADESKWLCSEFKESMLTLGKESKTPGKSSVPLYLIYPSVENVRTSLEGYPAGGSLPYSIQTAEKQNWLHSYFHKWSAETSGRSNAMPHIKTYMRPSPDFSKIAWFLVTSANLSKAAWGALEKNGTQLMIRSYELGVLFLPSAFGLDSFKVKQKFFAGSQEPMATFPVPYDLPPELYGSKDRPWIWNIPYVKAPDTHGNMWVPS

[10] = tested on: HOP-62; experiment: Cytotoxicity against human HOP62 cells; type: functional; summary of the method: as §1
[11] = biological target: T1, DNA topoisomerase 1 (Homo sapiens); experiment: Inhibition of human recombinant Top1 expressed in baculovirus-infected insect Sf9 cells using 3'-[32P]-end-labeled 117 bp DNA as substrate assessed as inhibition of DNA cleavage after 20 mins by PAGE analysis; summary of the method: as §2
[12] = biological target: T1, DNA topoisomerase 1 (Homo sapiens); experiment: Poisoning activity at human recombinant Top1 expressed in baculovirus-infected insect Sf9 cells using 3'-[32P]-end-labeled 117 bp DNA as substrate assessed as delay in reversal of drug-enzyme-DNA cleavage complex formation at 1 uM measured over 10 mins by PAGE analysis
[13] = biological target: T1, DNA topoisomerase 1 (Homo sapiens); experiment: Poisoning activity at human recombinant Top1 expressed in baculovirus-infected insect Sf9 cells using 3'-[32P]-end-labeled 117 bp DNA as substrate assessed as trapping of enzyme cleavage complex at 0.005 to 100 uM measured after 20 mins by PAGE analysis; summary of the method: as §2

Structure (SMILES)	GI50 [1] [nM]	GI50 [2] [nM]	GI50 [3] [nM]	GI50 [4] [nM]	GI50 [5] [nM]	GI50 [6] [nM]	GI50 [7] [nM]	inhibition [8]	inhibition [9]	GI50 [10] [nM]	IC50 [9] [nM]	inhibition [11]	Activity [12]	Activity [13]
COc1cc2c(cc1O)C(=O)c1c-2n(CCCN)c(=O)c2cc([N+](=O)[O-])ccc12	< 10	< 10	27	< 10	< 10	< 10	< 10	50%	Dose-dependent effect	< 10				
O=C1c2cccc(O)c2-c2c1c1ccc([N+](=O)[O-])cc1c(=O)n2CCCn1ccnc1								75%			> 111000			
O=C1c2ccc(O)cc2-c2c1c1ccc([N+](=O)[O-])cc1c(=O)n2CCCn1ccnc1	< 10	< 10	23	< 10	< 10	< 10	< 10	75%			> 111000	Dose-dependent effect		
COc1cc2c(cc1O)C(=O)c1c-2n(CCCn2ccnc2)c(=O)c2cc(OC)c(OC)cc12											> 111000			
O=C1c2cc(O)ccc2-c2c1c1ccc([N+](=O)[O-])cc1c(=O)n2CCCBr	< 10	< 10	23	< 10	< 10	< 10	< 10	Active					Active	Active
NCCCn1c2c(c3ccc([N+](=O)[O-])cc3c1=O)C(=O)c1cccc(O)c1-2								50%						
O=C1c2cc(O)ccc2-c2c1c1ccc([N+](=O)[O-])cc1c(=O)n2CCCN1CCOCC1	< 10	< 10	< 10	< 10	< 10	< 10	< 10	Active		< 10	> 111000			
COc1cc2c(cc1O)-c1c(c3cc(OC)c(OC)cc3c(=O)n1CCCn1ccnc1)C2=O											> 111000			
COc1cc2c(cc1O)C(=O)c1c-2n(CCCN2CCOCC2)c(=O)c2cc(OC)c(OC)cc12											> 111000			
CC[C@@]1(O)C(=O)OCc2c1cc1n(c2=O)Cc2cc3ccccc3nc2-1													inactive	
NCCCn1c2c(c3ccc([N+](=O)[O-])cc3c1=O)C(=O)c1cc(O)ccc1-2	46	41	220	26	30	78	52	Active		56				
COc1cc2c(cc1O)C(=O)c1c-2n(CCCN2CCOCC2)c(=O)c2cc([N+](=O)[O-])ccc12	< 10	< 10		< 10	< 10	< 10	< 10	50%	Dose-dependent effect	< 10	> 111000			
O=C1c2ccc(O)cc2-c2c1c1ccc([N+](=O)[O-])cc1c(=O)n2CCCN1CCOCC1	36	20	41	< 10	21	26	34	Active		25	> 111000	Dose-dependent effect		
NCCCn1c2c(c3ccc([N+](=O)[O-])cc3c1=O)C(=O)c1c(O)cccc1-2	3400	2500	2900	250	1700	470	1200	75%		1900				
NCCCn1c2c(c3ccc([N+](=O)[O-])cc3c1=O)C(=O)c1ccc(O)cc1-2			270	120	210	220	350	75%						
O=C1c2cccc(O)c2-c2c1c1ccc([N+](=O)[O-])cc1c(=O)n2CCCN1CCOCC1								50%			> 111000			
COc1cc2c(cc1O)-c1c(c3ccc([N+](=O)[O-])cc3c(=O)n1CCCN)C2=O	450	950	1700	170	660	150	430	50%	Dose-dependent effect	470				
O=C1c2c(O)cccc2-c2c1c1ccc([N+](=O)[O-])cc1c(=O)n2CCCn1ccnc1	170	180	230	56	150	130	130	75%		81	> 111000	Dose-dependent effect		
O=C1c2ccccc2-c2c1c1ccccc1c(=O)n2CCCNCCCNCCCn1c2c(c3ccccc3c1=O)C(=O)c1ccccc1-2									Dose-dependent effect					
O=C1c2cc(O)ccc2-c2c1c1ccc([N+](=O)[O-])cc1c(=O)n2CCCn1ccnc1	< 10	< 10	19	< 10	< 10	< 10	< 10	75%		< 10	> 111000			
O=C1c2c(O)cccc2-c2c1c1ccc([N+](=O)[O-])cc1c(=O)n2CCCN1CCOCC1		390	29000	64	200	550		50%		12000	> 111000	Dose-dependent effect		
COc1cc2c(cc1O)-c1c(c3ccc([N+](=O)[O-])cc3c(=O)n1CCCn1ccnc1)C2=O	51		320	20	49	71	51	50%		85				
COc1cc2c(cc1O)-c1c(c3ccc([N+](=O)[O-])cc3c(=O)n1CCCN1CCOCC1)C2=O	63	39	720	35	130		110	50%		79	> 111000			
COc1cc2c(cc1O)C(=O)c1c-2n(CCCn2ccnc2)c(=O)c2cc([N+](=O)[O-])ccc12	< 10	< 10	< 10	< 10	< 10	< 10	< 10	20%	Dose-dependent effect	< 10	> 111000			
